Source: PubChem BioAssay (several laboratories)
Phagocyt inh – macrophage phagocytosis inhibition. J774A.1 macrophage IgG-bead phagocytosis, imaging. inhibition, % at 5 µM. 110,000 tested, 0.07% active. AID 1029;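 active means inhibition above the mean of the plate negative controls plus 5 SD, cut at about 13% in these data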;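 further: phagocytic index as fraction of beads internalized from green versus red external bead signal; plate controls were DMSO negative control for no effect and cytochalasin-D positive control for full effect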
RAM network inh – yeast RAM network inhibition. S. cerevisiae dse1pr::URA3 reporter, 5-FOA growth OD615, 2 d; analog-sensitive cbk1-as2 kinase mutant strain. inhibition, % at 50 µM. 190,000 tested, 1.8% active;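 active means inhibition above a set limit, 3 SD over mean compound inhibition, cut at about 8.4% in these data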;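 further: 0% = DMSO-only wells with no growth and 100% = 10 µM 1-NA-PP1 full growth; inhibition rescues growth on 5-FOA so higher OD means more RAM inhibition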
Yeast growth inh – chemicals that inhibit yeast BB579 growth in restrictive medium (lifespan-shortening candidates) | S. cerevisiae BB579 growth, OD615, 48 h | inhibition, % at 10 µM | 140,000 tested, 0.51% active;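 active means inhibition above a set limit, 3 SD over the mean compound inhibition, cut at about 44% in these data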
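test system = yeast BB579 (DeaD) | buffer or medium = restrictive CSMM-D medium | doses = single compound dose of 10 µM, 0.25% DMSO final | times = 4 h preincubation and 48 h exposure at 30 °C | technique = culture absorbance at 615 nm | benchmarks = amphotericin B 10 µg/mL, positive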
Yeast lifespan up – yeast lifespan extension; S. cerevisiae growth with nicotinamide, OD615; deaD strain in restrictive glucose medium; inhibition of the nicotinamide effect, % at 10 µM; 130,000 tested, 0.68% active; AID 775;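 active means inhibition above a set limit, placed 3 SD over the median of all compounds, cut at about 26% in these data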;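 further: 0% = nicotinamide-treated wells and 100% = cells grown without nicotinamide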
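assay system = DeaD-strain S. cerevisiae | measured by = absorbance at 615 nm | probe or stimulus = nicotinamide 1.5 mM | buffer or medium = CSMM-D glucose medium, restrictive | times = 48 h at 30 °C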
RAM 5-FOA – RAM network inhibitors in efflux-deficient yeast; shares compounds with RAM network inh; S. cerevisiae efflux-deficient reporter strain, 5-FOA growth OD615, 2 days; max inhibition, %; 1,200 tested, under 10 active; AID 1305; call rule not given here;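 further: plate controls were vehicle for no effect and reference inhibitor for full effect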
* marks the source's active call; other numbers are inactive results. This is a sample that favours compounds with a hit; in the whole collection about 2.7% have one here.

For C=C(C)COc1ccc(-c2[nH]ncc2-c2ccc(OC)c(OC)c2)c(O)c1 the results were Phagocyt inh 0, RAM network inh 14*, Yeast growth inh -33, Yeast lifespan up -21 and RAM 5-FOA 2.
`CCCC(=O)OCCNc1cc(SCc2ccco2)c2nonc2c1[N+](=O)[O-]` gave Phagocyt inh -7, RAM network inh 14*, Yeast growth inh -2, Yeast lifespan up 2 and RAM 5-FOA 3.
`CCCCn1c(-c2cccs2)nc2nc3ccccc3nc21` gave Phagocyt inh 0, RAM network inh 12*, Yeast growth inh -19, Yeast lifespan up -8 and RAM 5-FOA 4.
`CCCSC1=N/C(=C/c2ccsc2)C(=O)N1c1ccccc1` gave Phagocyt inh -10, RAM network inh 12*, Yeast growth inh -26, Yeast lifespan up -1 and RAM 5-FOA 1.
`CCOc1ccc(CN2CCN(S(=O)(=O)c3ccc(NC(C)=O)cc3)CC2)cc1` gave RAM network inh 1.
`O=C(OCc1ccccc1)C1=[N+]([O-])OC(C(=O)OCc2ccccc2)C1c1c[nH]c2ccccc12` (configuration not stated) gave Phagocyt inh 0, RAM network inh 12*, Yeast growth inh -92, Yeast lifespan up -8 and RAM 5-FOA 4.
Screening O=C(COC(=O)C12CC3CC(CC(C3)C1)C2)Nc1nccs1 returned RAM network inh 2.
`CC(C)C[C@@H](CN(C)N=O)N(C[C@H](Cc1ccccc1)N(CCc1ccccc1)N=O)N=O` gave RAM network inh 20* and RAM 5-FOA 6.
O=C(Nc1ccc(Oc2ccc3ccccc3c2)cc1)c1ccco1 was read as Phagocyt inh -3, RAM network inh 15*, Yeast growth inh -23, Yeast lifespan up -23 and RAM 5-FOA 4.
COc1ccc(N=C2S/C(=C\c3ccc(C)s3)C(=O)N2CC(C)C)cc1 was read as RAM network inh 15*, Yeast growth inh -34, Yeast lifespan up -5 and RAM 5-FOA 4.
`CCC(C)(C)n1nnnc1C(c1cc2cc(C)cc(C)c2[nH]c1=O)N1CCCC1` (configuration not stated) gave RAM network inh 0, Yeast growth inh -22 and Yeast lifespan up 7.
Screening COc1ccccc1OCC(=O)Nc1ccc(-c2nnc(-c3ccco3)o2)cc1 returned RAM network inh 12* and RAM 5-FOA 2.
O=C(CC1C(=O)NCCN1Cc1cccc(Oc2ccccc2)c1)NCCCn1cccn1 (configuration not stated) was read as RAM network inh 1.
`CCOc1cc(NC(=S)NCCCN2CCOCC2)c(OCC)cc1NC(=O)C1CCCCC1` gave RAM network inh 0.
CCOC(=O)c1ccc(NC(=S)NC(=O)COc2ccccc2)cc1 was read as Phagocyt inh -2, RAM network inh 11*, Yeast growth inh -33, Yeast lifespan up 5 and RAM 5-FOA 2.
`COc1ccc(C(=O)/C=C/Nc2ccc(S(=O)(=O)Nc3ncccn3)cc2)cc1` gave Phagocyt inh -6, RAM network inh 12*, Yeast growth inh -33, Yeast lifespan up 2 and RAM 5-FOA 6.
`O=C(CCCSc1nc2ccccc2[nH]1)Nc1nnc(-c2ccccc2)o1` gave RAM network inh 14*, Yeast growth inh -14, Yeast lifespan up -18 and RAM 5-FOA 2.
For Cc1sc2nc(COC(=O)CNC(=O)c3ccc(C(C)(C)C)cc3)[nH]c(=O)c2c1C the results were Phagocyt inh -9, RAM network inh 3, Yeast growth inh -15 and Yeast lifespan up 3.
For O/N=C/c1cc(Br)ccc1OCc1cccc(F)c1 the results were RAM network inh 12*, Yeast growth inh -22, Yeast lifespan up -7 and RAM 5-FOA 2.
CCN(CC)CCCOC(=O)c1ccc(OC)cc1O was read as RAM network inh 0.
`C=CCn1cccc(/C=C/C(=O)c2ccc(C(C)(C)C)cc2)c1=S` gave Phagocyt inh -4, RAM network inh 17*, Yeast growth inh -23, Yeast lifespan up 5 and RAM 5-FOA 8.
`O=C(O)CCNC(=O)c1ccc(Br)o1` gave Phagocyt inh -1, RAM network inh 0, Yeast growth inh -15 and Yeast lifespan up 2.
Screening CC(=O)Nc1ccc(-c2cc(-c3ccc(NC(C)=O)cc3)nc(-c3ccc(NC(C)=O)cc3)n2)cc1 returned Phagocyt inh -7, RAM network inh 12*, Yeast growth inh -63, Yeast lifespan up 8 and RAM 5-FOA 5.
For O=C(O)c1cc(Sc2ccc(Br)cc2)nc2ccccc12 the results were RAM network inh 11* and RAM 5-FOA 3.
Screening CN(CCO)c1cc(N2CCN(C(=O)c3ccco3)CC2)c2nonc2c1[N+](=O)[O-] returned Phagocyt inh -10, RAM network inh 0, Yeast growth inh -22 and Yeast lifespan up 1.
C=CCn1c(SCC(=O)Nc2ccccc2C)nnc1-c1ccncc1 was read as Phagocyt inh -1, RAM network inh 14*, Yeast growth inh 12, Yeast lifespan up -7 and RAM 5-FOA 2.
Screening CC(NC(=O)COC(=O)/C(=C/c1cccs1)c1cccs1)c1ccccc1 (configuration not stated) returned Phagocyt inh -2, RAM network inh 14*, Yeast growth inh -44, Yeast lifespan up 4 and RAM 5-FOA 1.
Screening O=C(NCc1ccccn1)C1CN(S(=O)(=O)c2ccccc2)CCN1S(=O)(=O)c1ccccc1 (configuration not stated) returned RAM network inh 3.
Screening Cc1ccc(Nc2nnc(SCC(=O)NCCN3C(=O)CSC3=O)s2)cc1C returned Phagocyt inh -8, RAM network inh 3, Yeast growth inh -2 and Yeast lifespan up -5.
`Cc1ccc(SCCNC(=S)Nc2ccc(C)c(C)c2)cc1` gave RAM network inh 13*, Yeast growth inh 14, Yeast lifespan up -6 and RAM 5-FOA 3.
`N#Cc1c(N)n(CCOC(=O)c2cccc([N+](=O)[O-])c2)c2nc3ccccc3nc12` gave Phagocyt inh 2, RAM network inh 12*, Yeast growth inh -40, Yeast lifespan up 0 and RAM 5-FOA 6.
Screening Cc1nn(C)c(Oc2cccc(Cl)c2)c1C(=O)Nc1ccc(F)cc1 returned RAM network inh 3, Yeast growth inh 1 and Yeast lifespan up -15.
Cn1c(-c2cccc([N+](=O)[O-])c2)cnc1NCc1ccc(C#N)cc1 was read as RAM network inh 0.
